From PubChem BioAssay
Sampled rows, rich in hits. Any-hit rate of the full collection: about 12%.
Dynein cargo inh: blocks dynein driven cargo transport along microtubules | 3617.4 mouse cells, GR-EGFP nuclear translocation imaging; test concentration mostly 20 µM; stimulated with dexamethasone, 1 µM; hits give low values | z-score, hits read low | 0.47% of 220,000 active | AID 1381;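 active = plate z-score of nuclear minus cytoplasmic receptor signal below a set negative limit, without overly bright fluorescence or cell loss, cut at about -3.5 in these data, passing the limit was not always enough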;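 note: z-score of nuclear minus cytoplasmic ring GR-EGFP intensity difference per well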
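Buffer or medium: Induction medium lacking tetracycline, stripped serum | Also added: Dexamethasone agonist, 1.0 µM final, for 30 min | Timing: 48 h induction, 1 h compound, 30 min dex at 37 °C | Detection: Formaldehyde fixation, Hoechst nuclear stain, 10x automated fluorescence imaging | Measure: Nuclear versus cytoplasmic GR-EGFP signal, averaged per well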
Autophagy mod: alters autophagy in cells; MEF GFP-LC3 puncta imaging; test concentration mostly 10 µM; calls only at 10 µM (by protocol); 0.98% of 190,000 active; AID 463193;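 active = percentage of spot-positive cells more than 3 SD above its plate mean, without a fluorescence outlier flag or 80% toxicity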;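 note: spot-positive cell cutoff set from DMSO-treated cells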
bCat nuc transl: beta-catenin nuclear translocation modulation. HeLa beta-catenin nuclear translocation, immunofluorescence imaging. nuclear translocation activity, % at 5 µM. 0.3% of 190,000 active. AID 1665;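 active = nuclear translocation activity above 50% at 5 µM, with a well cell count of 50 or more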;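 note: per-cell ratio of nuclear to cytoplasmic median beta-catenin stain intensity; plate controls were DMSO negative control for no effect and GSK-3 inhibitor IX positive control for full effect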
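Assay system: human HeLa cells, native beta-catenin; doses: 5 µM primary, 0.02–20 µM confirmation; incubation: compound treatment 24 h, 37°C, 5% CO2; technique: fluorescence imaging of beta-catenin antibody stain plus DAPI; measure: % activation, nuclear-to-cytoplasmic median beta-catenin signal ratio per cell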
Lmaj promast: Leishmania major promastigote growth inhibition. inhibition, % at 10 µM. 9% of 200,000 active. Leishmania major promastigotes, resazurin fluorescence viability; in the data active = inhibition above about 50%;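 note: promastigotes grown with compound for 44 hours at 28 °C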
CHOP inhibitor: CHOP inhibition in unfolded protein response; CHO-K1 CHOP-promoter luciferase, tunicamycin-induced, 15-18 h; inhibition, % at 10 µM; 3.8% of 220,000 active; AID 2732;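 active = compounds that reduced the stress-induced luciferase reporter signal by more than about 70% of percent inhibition, limit read from the data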;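 note: 0% = tunicamycin plus vehicle and 100% = wells without tunicamycin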
MT stabilizer: microtubule stabilization, imaging screen; HeLa tubulin immunostaining HCS, 24 h; share of cells brighter than vehicle mean+2SD; % tubulin-high responders, % at 10 µM; 0.83% of 200,000 active; AID 2205;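 active = plate Z-score above 3 for both tubulin-high and condensed-nucleus cell shares, with cell loss under 80%, at 10 µM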;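 note: anti alpha tubulin signal scored within the nucleus-defined area of each cell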
* = called active by the depositor.

`Cc1c(Nc2c3ccccc3nc3ccccc23)c(=O)n(-c2ccccc2)n1C` gave Dynein cargo inh -0.88, bCat nuc transl -1 and CHOP inhibitor -7.
`CCOC(=O)c1c(C)n(-c2ccc(C)cc2)c2ccc(O)c(CN(C)C)c12` gave Dynein cargo inh -1, Autophagy mod inactive, bCat nuc transl 0, Lmaj promast 99*, CHOP inhibitor -6 and MT stabilizer 4.
O=C(Nc1cccnc1Oc1ccc(Cl)cc1)c1cccc2ccccc12 was read as Dynein cargo inh -0.78, bCat nuc transl 0 and CHOP inhibitor 28.
For Clc1ccc(OCc2nnc(SCc3nnc(-c4ccccc4)o3)o2)c(Cl)c1 the results were Dynein cargo inh -0.061, Autophagy mod inactive, bCat nuc transl 7, Lmaj promast -2, CHOP inhibitor 77* and MT stabilizer 2.
For Cc1c(N=Cc2cc3c(cc2Cl)OCO3)c(=O)n(-c2ccccc2)n1C the results were bCat nuc transl -7.
Screening CCC[N+](CC#Cc1ccccc1)(CCC)CC(=O)c1ccc(Cl)cc1 returned Dynein cargo inh 0.99, Autophagy mod inactive, bCat nuc transl 0, Lmaj promast 100*, CHOP inhibitor 2 and MT stabilizer 3.
Screening CCCCC1CCC(C(=O)NCc2ccc3c(c2)OCO3)CC1 (centres undefined) returned Dynein cargo inh -0.6, Autophagy mod inactive, Lmaj promast -7, CHOP inhibitor 83* and MT stabilizer 1.
Screening CCn1c(=O)cc(OCC(=O)N2CCCCCC2)c2ccccc21 returned Dynein cargo inh -0.82, Autophagy mod inactive, bCat nuc transl -1, Lmaj promast -6, CHOP inhibitor 1 and MT stabilizer 2.
CCS(=O)(=O)NCC(c1cccnc1)N1CCN(c2ccccc2F)CC1 (centres undefined) was read as Dynein cargo inh 0.31, Autophagy mod inactive, bCat nuc transl 0, Lmaj promast 78*, CHOP inhibitor 3 and MT stabilizer 7.
CC1(C)CC(=O)C2=C(C1)NC1=C(C(=O)c3ccccc31)C2c1cccnc1 (centres undefined) was read as Dynein cargo inh 1.8, Autophagy mod inactive, bCat nuc transl 0, Lmaj promast 25, CHOP inhibitor 27 and MT stabilizer 2.
Screening O=S(=O)(c1ccc(-c2nnc(SCc3ccccc3)o2)cc1)N1CCCC1 returned Dynein cargo inh -0.79, Autophagy mod inactive, bCat nuc transl -3, Lmaj promast 85*, CHOP inhibitor 25 and MT stabilizer 5.
Cc1ccc(-n2c(SCc3ccc(C#N)cc3)nnc2-c2ccccn2)cc1 was read as Dynein cargo inh -0.59, Autophagy mod inactive, bCat nuc transl -4, Lmaj promast -1, CHOP inhibitor 29 and MT stabilizer 2.
CCOC(=O)C1=C(Nc2ccc(OC)cc2)OCC1=O was read as Dynein cargo inh -0.23, bCat nuc transl -2 and CHOP inhibitor 8.
For Cc1nc2ccccn2c1C(=O)NNC(=S)Nc1ccc(Cl)cc1 the results were Dynein cargo inh -0.79, Autophagy mod inactive, Lmaj promast -4, CHOP inhibitor 2 and MT stabilizer 3.
Screening CCN(CC)CCOc1ncnc2c1oc1ccccc12 returned Dynein cargo inh 0.54, Autophagy mod inactive, Lmaj promast 45, CHOP inhibitor 4 and MT stabilizer 6.
Screening Clc1ccccc1-c1nc2ccccc2c2nc3ccccc3n12 returned Dynein cargo inh 0.0022, Autophagy mod active, bCat nuc transl 4, Lmaj promast 20, CHOP inhibitor 30 and MT stabilizer 2.
For COC(=O)c1ccc2c(c1O)C(=O)c1ccccc1C2=O the results were Dynein cargo inh -0.14, Autophagy mod inactive, bCat nuc transl 0, Lmaj promast 84*, CHOP inhibitor 21 and MT stabilizer 1.
Cc1ccccc1-c1noc(CCC(=O)NCc2ccco2)n1 was read as Dynein cargo inh 0.15, bCat nuc transl 0 and CHOP inhibitor 8.
Screening Cc1cc(C)cc(NC(=O)c2cc(C)n(Cc3cccs3)c2C)c1 returned Dynein cargo inh -0.54, bCat nuc transl -4 and CHOP inhibitor -53.
Screening Cc1ccc(NC(=O)NCC2CCN(Cc3cccc(Cl)c3)CC2)cc1Cl returned Dynein cargo inh 1.7, Autophagy mod inactive, bCat nuc transl -3, Lmaj promast 87*, CHOP inhibitor 89* and MT stabilizer 4.
Cc1cc(OCCOc2cccc3cccnc23)cc(C)c1Cl was read as Dynein cargo inh 0.77, Autophagy mod inactive, Lmaj promast -2, CHOP inhibitor 75* and MT stabilizer 1.
For C(=N\Nc1nc2ccccc2[nH]1)/c1cccc2nccnc12 the results were Dynein cargo inh -0.47, bCat nuc transl 1 and CHOP inhibitor 71*.
Screening Cc1ccccc1NC(=O)N1c2ccccc2CC1C (centres undefined) returned Dynein cargo inh 0.38, Autophagy mod inactive, bCat nuc transl -1, Lmaj promast -1, CHOP inhibitor -11 and MT stabilizer 5.
`C/C(CC(C)C)=N\Nc1ccc(S(N)(=O)=O)cc1[N+](=O)[O-]` gave Dynein cargo inh -0.077, Autophagy mod inactive, bCat nuc transl -1, Lmaj promast 6, CHOP inhibitor -4 and MT stabilizer 1.
Screening COc1ccc2c(c1)CC/C(=C\c1ccc(OC)c(Cn3cccn3)c1)C2=O returned Dynein cargo inh -0.73, Autophagy mod inactive, Lmaj promast 98*, CHOP inhibitor 33 and MT stabilizer 2.
Screening O=C(CCS(=O)(=O)Cc1ccc(Cl)cc1)NCCCN1CCOCC1 returned Dynein cargo inh 0.24, Autophagy mod inactive, bCat nuc transl 0, Lmaj promast 89*, CHOP inhibitor 13 and MT stabilizer 1.
Screening Nc1ccc(N2CCN(c3ccc(F)cc3)CC2)cc1 returned Dynein cargo inh 0.56, Autophagy mod inactive, bCat nuc transl -2, Lmaj promast 78*, CHOP inhibitor -15 and MT stabilizer 4.
For COc1ccc(OC2C(=O)N(Cc3ccc4c(c3)OCO4)C2c2sccc2C)cc1 (centres undefined) the results were Dynein cargo inh -0.033, Autophagy mod inactive, bCat nuc transl 0, Lmaj promast 92*, CHOP inhibitor 7 and MT stabilizer 3.
